A short description of test [1]: Antiplatelet aggregation activity against ADP-induced rabbit platelet assessed as platelet aggregation at 100 ug/mL relative to control. The class given is functional, Oryctolagus cuniculus. An outline of the steps: (§1)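 Blood from rabbit marginal ear vein was mixed with EDTA to a final 6 mM. It was spun at 90g for 10 min at room temperature to give platelet-rich plasma, then at 500g for 10 min. Platelets were preincubated with sample or 0.5% DMSO for 1 min at 37 °C, then triggered with ADP, arachidonic acid, collagen (10 µg/mL) or PAF (2 ng/mL). Mean ± S.D.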

Test [2] deals with P388. The test is described as follows: Cytotoxicity against mouse P388 cells. The class given is functional, cell-based.
Another test concerns RPMI-7951. The test is described as follows: Cytotoxicity against human RPMI7951 cells. The class given is functional, cell-based.
A further test concerns KB. The experiment in a line: Cytotoxicity against human KB cells. The class given is functional, cell-based.
The next test relates to A549. The test is described as follows: Cytotoxicity against human A549 cells. The class given is functional, cell-based.
Test [3] can be described thus: Antiplatelet aggregation activity against collagen-induced rabbit platelet assessed as platelet aggregation at 100 ug/mL relative to control. The class given is functional, Oryctolagus cuniculus. A digest of the protocol:
as §1

The nature of test [4]: Antiplatelet aggregation activity against platelet activating factor-induced rabbit platelet assessed as platelet aggregation at 100 ug/mL relative to control. The class given is functional, Oryctolagus cuniculus. An outline of the steps: as §1
Another test concerns HCT-8. The test is described as follows: Cytotoxicity against human HCT8 cells. The class given is functional, cell-based.
Another test concerns TE-671. The test is described as follows: Cytotoxicity against human TE671 cells. The class given is functional, cell-based.
The nature of test [5]: Antiplatelet aggregation activity against arachidonic acid-induced rabbit platelet assessed as platelet aggregation at 100 ug/mL relative to control. The class given is functional, Oryctolagus cuniculus. A digest of the protocol:
as §1

Test [6] deals with P388. The experiment in a line: In vivo cytotoxic activity against mouse P388 cells at 1 mg/kg relative to control. The class given is functional.

SMILES strings stand for the structures. Converted amounts (≈) assume the structure as drawn.

The values below come from ChEMBL document CHEMBL1146446, “Cytotoxic and antiplatelet aggregation principles from Aglaia elliptifolia” (J Nat Prod, 1997).

With `COc1ccc([C@@]23Oc4cc(OC)cc(OC)c4[C@]2(O)[C@H](O)[C@H](C(=O)N(C)C)[C@H]3c2ccccc2)cc1` [ROCAGLAMIDE], the Activity came to 77.6% in test [1], 83.8% in test [3], 85.5% in test [4] and 90.5% in test [5]. Also, the IC50 with P388 [2] was found to be 5 ng/mL (≈ 0.00989 µM); with RPMI-7951, 2 ng/mL (≈ 0.00396 µM); in the test with KB it was 6 ng/mL (≈ 0.0119 µM); in the test with A549, 6 ng/mL (≈ 0.0119 µM); with HCT-8, 7 ng/mL (≈ 0.0138 µM); with TE-671, 6 ng/mL (≈ 0.0119 µM). Also, the T/C with P388 [6] was found to be 156%.

Consider `CC[C@]1(O)C[C@@H]2CN(CCc3c([nH]c4ccccc34)[C@@](C(=O)OC)(c3cc4c(cc3OC)N(C)[C@H]3[C@@](O)(C(=O)OC)[C@H](OC(C)=O)[C@]5(CC)C=CCN6CC[C@]43[C@@H]65)C2)C1.O=S(=O)(O)O` [VINBLASTINE SULFATE], for which the IC50 in the test on A549 came to 2 ng/mL; with HCT-8 it was 5 ng/mL.

For the molecule `COc1cc([C@@H]2c3cc4c(cc3[C@@H](O[C@@H]3O[C@@H]5CO[C@@H](C)O[C@H]5[C@H](O)[C@H]3O)[C@H]3COC(=O)[C@H]23)OCO4)cc(OC)c1O` [ETOPOSIDE], the IC50 in the test on P388 [2] is 2620 ng/mL (≈ 4.45 µM); with KB it was 120 ng/mL (≈ 0.204 µM).

With `COc1cc2ccc(=O)oc2cc1O` [SCOPOLETIN], the Activity in test [1] is given as 65.3%; in [3] it was 79.2%; in [4], 90.5%; in test [5], 79.2%. 4000 ng/mL (≈ 20.8 µM) corresponded to half-maximal inhibition with KB (IC50).

Regarding `COC(=O)[C@H]1[C@@H](O)[C@@]2(O)c3c(OC)cc(OC)cc3O[C@@]2(c2ccc(OC)cc2)[C@@H]1c1ccccc1` [AGLAFOLIN], the Activity in [1] turned out to be 85.2%; in [3] it was 88.6%; in test [4] it was 0%; in test [5], 0%. The IC50 with P388 [2] came out at 2 ng/mL (≈ 0.00406 µM); with RPMI-7951, 1 ng/mL (≈ 0.00203 µM); in the test on KB, 1 ng/mL (≈ 0.00203 µM); in the test with A549 it was 1 ng/mL (≈ 0.00203 µM); in the test on HCT-8, 5 ng/mL (≈ 0.0102 µM); with TE-671, 1 ng/mL (≈ 0.00203 µM).

For `COc1cccc2c1C(=O)c1c(O)c3c(c(O)c1C2=O)C[C@@](O)(C(=O)CO)C[C@@H]3O[C@H]1C[C@H](N)[C@H](O)[C@H](C)O1.Cl` [DOXORUBICIN HYDROCHLORIDE], the IC50 was determined as 150 ng/mL with A549 and 300 ng/mL in the test on HCT-8.

For orientation: IC50 means the concentration that inhibits the measured activity by half. For orientation: T/C means the result in the treated group divided by that in the control group, in per cent.
